As usually defined, the inhibition is the percentage by which the read-out fell short of the control.

A value given as a limit tells only on which side of the number the result lay.

The text below walks through data of ChEMBL document CHEMBL2424622, “Development of amino-pyrimidine inhibitors of c-Jun N-terminal kinase (JNK): kinase profiling guided optimization of a 1,2,3-benzotriazole lead” (Bioorg Med Chem Lett, 2013).

The target in assay [1] is Proto-oncogene tyrosine-protein kinase Src (Homo sapiens) (UniProt P12931). Kind of assay: Competitive binding affinity to SRC (unknown origin) at 10 uM in presence of ATP relative to control. The gist of the method: (§1)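 In vitro ATP-site competition binding assay across a diverse panel of 128 kinases, with compound tested at a single concentration. Kinase selectivity scores (S15) were calculated from the panel profiles.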

Assay [2] concerns the target T1, Serine/threonine-protein kinase Nek9 (Homo sapiens) (UniProt Q8TD19).
T1 sequence (whole entry): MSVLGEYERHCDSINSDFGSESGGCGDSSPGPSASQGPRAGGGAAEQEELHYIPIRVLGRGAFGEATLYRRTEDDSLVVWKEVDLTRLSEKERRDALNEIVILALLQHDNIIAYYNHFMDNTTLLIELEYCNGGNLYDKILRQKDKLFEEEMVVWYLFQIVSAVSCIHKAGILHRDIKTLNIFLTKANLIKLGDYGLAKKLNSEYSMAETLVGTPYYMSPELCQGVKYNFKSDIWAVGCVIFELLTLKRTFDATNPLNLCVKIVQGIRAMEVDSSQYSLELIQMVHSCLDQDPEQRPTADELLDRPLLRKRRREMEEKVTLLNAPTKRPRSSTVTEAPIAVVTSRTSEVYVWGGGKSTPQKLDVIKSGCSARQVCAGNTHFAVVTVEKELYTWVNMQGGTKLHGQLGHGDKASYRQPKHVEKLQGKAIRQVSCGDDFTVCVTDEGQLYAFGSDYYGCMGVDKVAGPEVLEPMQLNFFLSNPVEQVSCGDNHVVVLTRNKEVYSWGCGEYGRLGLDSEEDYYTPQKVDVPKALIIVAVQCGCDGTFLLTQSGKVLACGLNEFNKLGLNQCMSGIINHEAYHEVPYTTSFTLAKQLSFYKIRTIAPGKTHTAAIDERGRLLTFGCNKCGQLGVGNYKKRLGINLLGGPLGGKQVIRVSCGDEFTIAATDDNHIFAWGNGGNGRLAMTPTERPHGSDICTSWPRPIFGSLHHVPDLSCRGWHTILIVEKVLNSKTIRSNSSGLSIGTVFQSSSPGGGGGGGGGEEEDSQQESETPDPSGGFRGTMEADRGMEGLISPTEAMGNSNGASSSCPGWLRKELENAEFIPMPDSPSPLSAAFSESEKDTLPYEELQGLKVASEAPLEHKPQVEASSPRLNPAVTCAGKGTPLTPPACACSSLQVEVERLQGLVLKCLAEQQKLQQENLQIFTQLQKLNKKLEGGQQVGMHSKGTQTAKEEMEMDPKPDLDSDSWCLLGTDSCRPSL
Kind of assay: Competitive binding affinity to NEK9 (unknown origin) at 10 uM in presence of ATP relative to control. The gist of the method: as §1

In assay [3] the target is Insulin receptor (Homo sapiens) (UniProt P06213). The assay can be described thus: Competitive binding affinity to INSR (unknown origin) at 10 uM in presence of ATP relative to control. The gist of the method: (§2)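 In vitro ATP-site competition binding assay, part of profiling against a diverse panel of 128 kinases. Each compound was tested at a single concentration of 10 µM. Kinome selectivity was summarized as S15 selectivity scores.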

The target in assay [4] is Serine/threonine-protein kinase B-raf (Homo sapiens) (UniProt P15056). The assay can be described thus: Competitive binding affinity to BRAF (unknown origin) at 10 uM in presence of ATP relative to control.
In assay [5] the target is Serine/threonine-protein kinase Nek6 (Homo sapiens) (UniProt Q9HC98). The assay can be described thus: Competitive binding affinity to NEK6 (unknown origin) at 10 uM in presence of ATP relative to control. In a few lines:
as §1

The target in assay [6] is Fibroblast growth factor receptor 1 (Homo sapiens) (UniProt P11362). Kind of assay: Competitive binding affinity to FGFR1 (unknown origin) at 10 uM in presence of ATP relative to control. The gist of the method: as §2
The target of assay [7] is Casein kinase I isoform gamma-2 (Homo sapiens) (UniProt P78368). The assay can be described thus: Competitive binding affinity to CSNK1G2 (unknown origin) at 10 uM in presence of ATP relative to control.
For assay [8], the target named is T2, Ephrin type-A receptor 6 (Homo sapiens) (UniProt Q9UF33).
T2 sequence (whole entry): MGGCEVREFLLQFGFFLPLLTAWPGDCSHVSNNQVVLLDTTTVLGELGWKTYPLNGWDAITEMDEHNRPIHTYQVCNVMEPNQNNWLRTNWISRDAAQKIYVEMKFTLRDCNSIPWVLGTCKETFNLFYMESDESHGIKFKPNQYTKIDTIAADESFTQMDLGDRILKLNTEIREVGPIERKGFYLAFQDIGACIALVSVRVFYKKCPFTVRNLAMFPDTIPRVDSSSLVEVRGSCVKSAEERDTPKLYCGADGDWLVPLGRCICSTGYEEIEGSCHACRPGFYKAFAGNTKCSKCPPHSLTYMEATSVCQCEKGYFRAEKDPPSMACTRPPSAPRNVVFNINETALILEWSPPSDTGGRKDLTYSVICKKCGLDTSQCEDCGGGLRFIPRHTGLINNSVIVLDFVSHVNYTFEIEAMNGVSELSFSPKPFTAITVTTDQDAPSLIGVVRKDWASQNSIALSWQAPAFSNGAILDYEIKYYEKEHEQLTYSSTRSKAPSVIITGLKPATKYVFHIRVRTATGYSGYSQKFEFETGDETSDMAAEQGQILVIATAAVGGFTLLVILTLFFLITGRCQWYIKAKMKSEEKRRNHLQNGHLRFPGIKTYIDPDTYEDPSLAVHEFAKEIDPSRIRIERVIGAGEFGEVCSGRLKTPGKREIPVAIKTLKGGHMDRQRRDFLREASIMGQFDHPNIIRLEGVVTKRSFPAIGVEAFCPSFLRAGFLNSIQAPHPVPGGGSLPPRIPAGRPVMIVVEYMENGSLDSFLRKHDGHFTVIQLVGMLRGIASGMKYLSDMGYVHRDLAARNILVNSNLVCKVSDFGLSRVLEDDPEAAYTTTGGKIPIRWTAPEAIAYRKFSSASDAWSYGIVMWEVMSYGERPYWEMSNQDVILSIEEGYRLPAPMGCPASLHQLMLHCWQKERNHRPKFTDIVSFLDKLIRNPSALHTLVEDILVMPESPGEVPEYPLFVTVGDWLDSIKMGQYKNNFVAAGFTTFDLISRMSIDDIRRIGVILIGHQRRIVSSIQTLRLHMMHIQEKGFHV
The assay can be described thus: Competitive binding affinity to EPHA6 (unknown origin) at 10 uM in presence of ATP relative to control. The gist of the method: as §2

The target of assay [9] is Tyrosine-protein kinase CSK (Homo sapiens) (UniProt P41240). Kind of assay: Competitive binding affinity to CSK (unknown origin) at 10 uM in presence of ATP relative to control.
Assay [10] addresses Calcium/calmodulin-dependent protein kinase type II subunit beta (Homo sapiens) (UniProt Q13554). The assay can be described thus: Competitive binding affinity to CAMK2B (unknown origin) at 10 uM in presence of ATP relative to control.
In assay [11] the target is AP2-associated protein kinase 1 (Homo sapiens) (UniProt Q2M2I8). Kind of assay: Competitive binding affinity to AAK1 (unknown origin) at 10 uM in presence of ATP relative to control. In a few lines: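 In vitro ATP-site competition binding assay across a diverse panel of 128 kinases, with each compound tested at a single concentration. Kinase binding is expressed relative to control.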
Sequence of AP2-associated protein kinase 1 (Homo sapiens) (Q2M2I8 whole entry, looked up): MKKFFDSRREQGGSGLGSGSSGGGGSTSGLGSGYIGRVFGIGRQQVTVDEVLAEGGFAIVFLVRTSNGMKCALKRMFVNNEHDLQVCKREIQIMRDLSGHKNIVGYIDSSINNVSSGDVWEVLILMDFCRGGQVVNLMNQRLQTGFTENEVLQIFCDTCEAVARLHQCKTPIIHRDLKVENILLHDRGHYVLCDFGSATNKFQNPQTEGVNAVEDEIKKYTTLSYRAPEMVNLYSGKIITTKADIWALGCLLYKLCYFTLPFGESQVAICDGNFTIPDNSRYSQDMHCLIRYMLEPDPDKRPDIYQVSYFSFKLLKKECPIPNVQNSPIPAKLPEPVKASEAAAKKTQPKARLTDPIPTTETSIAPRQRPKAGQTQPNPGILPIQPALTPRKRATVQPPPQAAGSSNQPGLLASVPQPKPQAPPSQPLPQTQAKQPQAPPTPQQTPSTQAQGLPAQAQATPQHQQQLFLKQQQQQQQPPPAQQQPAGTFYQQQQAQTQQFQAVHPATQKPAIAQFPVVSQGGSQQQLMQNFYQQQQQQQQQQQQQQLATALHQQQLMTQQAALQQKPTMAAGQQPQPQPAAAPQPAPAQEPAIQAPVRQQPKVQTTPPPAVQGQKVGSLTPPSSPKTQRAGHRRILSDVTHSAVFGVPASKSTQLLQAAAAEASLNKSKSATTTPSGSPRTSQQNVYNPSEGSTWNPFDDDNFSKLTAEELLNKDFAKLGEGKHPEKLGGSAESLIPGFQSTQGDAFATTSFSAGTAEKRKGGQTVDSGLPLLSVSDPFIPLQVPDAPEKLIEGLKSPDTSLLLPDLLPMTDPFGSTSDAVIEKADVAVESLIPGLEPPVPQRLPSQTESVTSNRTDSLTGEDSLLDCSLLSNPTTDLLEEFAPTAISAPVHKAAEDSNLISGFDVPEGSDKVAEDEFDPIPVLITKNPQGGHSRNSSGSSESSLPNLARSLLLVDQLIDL

Sequence of Calcium/calmodulin-dependent protein kinase type II subunit beta (Homo sapiens) (Q13554 whole entry): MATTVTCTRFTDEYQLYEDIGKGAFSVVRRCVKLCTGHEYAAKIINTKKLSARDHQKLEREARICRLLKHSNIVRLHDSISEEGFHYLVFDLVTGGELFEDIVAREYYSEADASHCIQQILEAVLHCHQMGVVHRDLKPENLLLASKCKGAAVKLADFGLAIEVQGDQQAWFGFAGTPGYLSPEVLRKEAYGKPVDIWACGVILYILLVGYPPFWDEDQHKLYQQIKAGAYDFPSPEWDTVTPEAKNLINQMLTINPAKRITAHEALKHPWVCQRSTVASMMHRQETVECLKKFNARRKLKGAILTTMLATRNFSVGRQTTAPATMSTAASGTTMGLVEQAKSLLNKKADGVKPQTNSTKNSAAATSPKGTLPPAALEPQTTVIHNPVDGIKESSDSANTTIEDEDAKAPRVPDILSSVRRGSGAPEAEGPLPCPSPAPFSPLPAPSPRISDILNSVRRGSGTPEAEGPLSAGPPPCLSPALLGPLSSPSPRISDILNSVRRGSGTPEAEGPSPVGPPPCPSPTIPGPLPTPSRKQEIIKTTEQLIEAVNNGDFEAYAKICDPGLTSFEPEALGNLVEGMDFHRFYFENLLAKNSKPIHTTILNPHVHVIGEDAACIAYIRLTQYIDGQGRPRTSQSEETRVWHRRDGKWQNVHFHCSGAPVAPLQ
Sequence of Insulin receptor (Homo sapiens) (P06213 28-758 limits assumed): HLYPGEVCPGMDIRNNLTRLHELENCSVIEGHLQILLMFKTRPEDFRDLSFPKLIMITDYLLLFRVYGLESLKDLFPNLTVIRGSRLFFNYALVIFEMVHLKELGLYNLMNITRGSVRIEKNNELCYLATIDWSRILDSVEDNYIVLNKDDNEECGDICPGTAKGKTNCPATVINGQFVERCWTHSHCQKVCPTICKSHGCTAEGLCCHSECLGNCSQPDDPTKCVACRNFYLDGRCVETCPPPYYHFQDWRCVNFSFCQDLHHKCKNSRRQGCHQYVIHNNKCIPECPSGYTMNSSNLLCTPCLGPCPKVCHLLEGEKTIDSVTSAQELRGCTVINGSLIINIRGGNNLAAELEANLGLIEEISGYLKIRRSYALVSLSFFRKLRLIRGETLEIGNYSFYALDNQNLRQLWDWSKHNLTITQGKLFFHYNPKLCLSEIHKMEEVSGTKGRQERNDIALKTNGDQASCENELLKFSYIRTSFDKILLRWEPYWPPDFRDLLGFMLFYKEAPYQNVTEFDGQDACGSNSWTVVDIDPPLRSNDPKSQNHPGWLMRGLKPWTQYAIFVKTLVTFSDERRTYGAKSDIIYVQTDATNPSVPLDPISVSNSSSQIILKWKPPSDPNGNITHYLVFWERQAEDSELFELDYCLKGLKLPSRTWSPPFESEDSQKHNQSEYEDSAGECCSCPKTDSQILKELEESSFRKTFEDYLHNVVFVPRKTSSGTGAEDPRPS
Sequence of Insulin receptor (Homo sapiens) (P06213 763-1382 limits assumed): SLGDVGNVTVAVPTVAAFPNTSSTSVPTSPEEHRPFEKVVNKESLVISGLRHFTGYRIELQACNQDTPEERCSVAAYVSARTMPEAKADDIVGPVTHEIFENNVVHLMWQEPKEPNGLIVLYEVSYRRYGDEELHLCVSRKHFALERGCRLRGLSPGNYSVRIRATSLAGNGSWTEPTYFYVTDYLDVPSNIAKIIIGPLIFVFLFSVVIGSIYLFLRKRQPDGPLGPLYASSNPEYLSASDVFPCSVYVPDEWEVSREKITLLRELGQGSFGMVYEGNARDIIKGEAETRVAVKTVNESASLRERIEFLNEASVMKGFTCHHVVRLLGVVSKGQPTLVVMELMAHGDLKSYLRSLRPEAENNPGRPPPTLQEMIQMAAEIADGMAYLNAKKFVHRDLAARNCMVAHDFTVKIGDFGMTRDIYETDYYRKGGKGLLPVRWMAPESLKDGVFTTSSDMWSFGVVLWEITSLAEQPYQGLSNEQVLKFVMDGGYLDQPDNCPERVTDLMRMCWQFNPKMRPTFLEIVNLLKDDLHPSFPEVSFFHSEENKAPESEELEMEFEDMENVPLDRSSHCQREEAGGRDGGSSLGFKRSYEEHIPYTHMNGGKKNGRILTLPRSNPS
Sequence of Casein kinase I isoform gamma-2 (Homo sapiens) (P78368 whole entry, looked up, canonical isoform): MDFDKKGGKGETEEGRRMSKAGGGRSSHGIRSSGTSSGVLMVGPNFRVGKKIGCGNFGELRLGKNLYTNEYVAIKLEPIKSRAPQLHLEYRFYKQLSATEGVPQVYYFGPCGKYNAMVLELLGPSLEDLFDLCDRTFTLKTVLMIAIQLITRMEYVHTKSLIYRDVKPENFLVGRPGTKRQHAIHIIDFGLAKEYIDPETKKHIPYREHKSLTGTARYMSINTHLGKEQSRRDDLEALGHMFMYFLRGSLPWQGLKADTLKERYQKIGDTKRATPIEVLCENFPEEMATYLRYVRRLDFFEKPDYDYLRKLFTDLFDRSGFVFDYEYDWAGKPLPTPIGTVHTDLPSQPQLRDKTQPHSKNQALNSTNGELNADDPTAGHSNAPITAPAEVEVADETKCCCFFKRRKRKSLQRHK
Sequence of Tyrosine-protein kinase CSK (Homo sapiens) (P41240 2-450 limits assumed): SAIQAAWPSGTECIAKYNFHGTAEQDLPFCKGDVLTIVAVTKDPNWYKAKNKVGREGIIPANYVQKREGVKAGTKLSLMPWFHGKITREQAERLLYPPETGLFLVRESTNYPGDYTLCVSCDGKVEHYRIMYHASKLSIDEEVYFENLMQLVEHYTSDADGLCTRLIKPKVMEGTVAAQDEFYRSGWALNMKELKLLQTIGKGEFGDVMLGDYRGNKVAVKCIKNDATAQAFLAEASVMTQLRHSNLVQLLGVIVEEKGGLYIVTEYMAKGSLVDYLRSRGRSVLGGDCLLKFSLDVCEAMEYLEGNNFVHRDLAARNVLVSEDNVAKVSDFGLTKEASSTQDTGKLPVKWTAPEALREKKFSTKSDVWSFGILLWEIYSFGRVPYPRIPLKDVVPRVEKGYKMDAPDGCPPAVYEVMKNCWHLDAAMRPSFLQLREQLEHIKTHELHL
Sequence of Serine/threonine-protein kinase Nek6 (Homo sapiens) (Q9HC98 whole entry): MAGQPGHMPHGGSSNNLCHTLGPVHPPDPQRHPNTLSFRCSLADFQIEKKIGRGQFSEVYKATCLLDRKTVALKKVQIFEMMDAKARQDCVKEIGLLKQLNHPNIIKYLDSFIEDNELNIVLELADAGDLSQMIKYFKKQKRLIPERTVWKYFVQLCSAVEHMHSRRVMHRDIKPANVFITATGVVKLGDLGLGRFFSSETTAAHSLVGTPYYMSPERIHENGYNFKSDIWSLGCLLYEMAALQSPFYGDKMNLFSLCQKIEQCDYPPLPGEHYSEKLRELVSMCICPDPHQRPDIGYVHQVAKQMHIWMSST
Sequence of Fibroblast growth factor receptor 1 (Homo sapiens) (P11362 22-822 limits assumed): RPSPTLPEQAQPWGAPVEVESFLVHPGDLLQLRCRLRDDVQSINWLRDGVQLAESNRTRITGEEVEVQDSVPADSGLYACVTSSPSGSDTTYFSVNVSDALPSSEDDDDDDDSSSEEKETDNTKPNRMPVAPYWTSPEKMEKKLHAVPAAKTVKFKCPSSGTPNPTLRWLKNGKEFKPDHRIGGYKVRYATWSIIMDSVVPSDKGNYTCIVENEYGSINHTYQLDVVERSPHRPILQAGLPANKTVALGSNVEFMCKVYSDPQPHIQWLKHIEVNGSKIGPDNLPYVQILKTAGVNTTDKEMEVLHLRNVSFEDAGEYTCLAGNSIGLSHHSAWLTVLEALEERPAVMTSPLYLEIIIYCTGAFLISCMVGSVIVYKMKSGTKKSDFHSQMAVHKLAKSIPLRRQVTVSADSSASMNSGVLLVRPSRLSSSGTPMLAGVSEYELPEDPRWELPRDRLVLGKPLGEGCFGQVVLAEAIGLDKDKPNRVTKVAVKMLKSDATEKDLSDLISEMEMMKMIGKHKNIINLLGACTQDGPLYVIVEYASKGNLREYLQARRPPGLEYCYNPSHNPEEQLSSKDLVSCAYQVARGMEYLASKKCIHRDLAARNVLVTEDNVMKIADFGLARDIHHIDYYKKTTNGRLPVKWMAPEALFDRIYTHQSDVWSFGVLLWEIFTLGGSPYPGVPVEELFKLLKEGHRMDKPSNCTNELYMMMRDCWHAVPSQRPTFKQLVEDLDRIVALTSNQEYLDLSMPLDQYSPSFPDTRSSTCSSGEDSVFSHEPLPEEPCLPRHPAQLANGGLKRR

`O[C@H]1CC[C@H](Nc2nccc(-n3ccc4ccccc43)n2)CC1`: the inhibition in assay [1], in [2], in [3], in assay [4], in [5] and in assay [6] was less than 50% each time. The inhibition was less than 50% in [7]; less than 50% in assay [8]; less than 50% in [9]; 80% in assay [10]; 70% in [11].

With `O[C@H]1CC[C@H](Nc2nccc(-n3nnc4ccccc43)n2)CC1`, the inhibition in [1] is less than 50%; in assay [2], 81%; in [3], less than 50%; in assay [4] it was less than 50%; in assay [5], 73%; in assay [6], less than 50%. In addition, the inhibition in assay [7] is 50%; in [8], less than 50%; in assay [9] it was less than 50%; in assay [10], 67%; in assay [11], 98%.

For `O=C([C@H]1CC[C@H](Nc2nccc(-n3nnc4ccccc43)n2)CC1)N1CCOCC1`, the inhibition in assay [1] is less than 50%; in assay [2] it was less than 50%; in assay [3], less than 50%; in [4] it was less than 50%; in [5], 66%; in assay [6], less than 50%. For the same compound, the inhibition in assay [7] is 76%; in [8], less than 50%; in [9], less than 50%; in assay [10], less than 50%; in [11], 98%.

For `O[C@H]1CC[C@H](Nc2nccc(-n3ncc4ccccc43)n2)CC1`, the inhibition in assay [1], in assay [2], in assay [3], in [4], in [5] and in assay [6] was less than 50% each time. Moreover, the inhibition in [7] was less than 50%; in [8], less than 50%; in [9], less than 50%; in [10] it was 87%; in [11], 95%.

With `O[C@H]1CC[C@H](Nc2nccc(-c3n[nH]c4ccccc34)n2)CC1`, the inhibition is 78% in assay [1]; less than 50% in assay [2]; 98% in assay [3]; less than 50% in assay [4]; 77% in assay [5]; 80% in assay [6]. The inhibition in [7] is 74%; in assay [8] it was less than 50%; in [9], less than 50%; in assay [10], 88%; in [11] it was 99%.

`N[C@H]1CC[C@H](Nc2nccc(-n3nnc4ccccc43)n2)CC1`: the inhibition in assay [1], in [2], in assay [3], in assay [4], in assay [5] and in [6] was less than 50% throughout. Further, the inhibition in assay [7] is 100%; in assay [8], less than 50%; in assay [9], less than 50%; in assay [10], less than 50%; in [11] it was 99%.
